Results from ChEMBL document CHEMBL1138302, “Diaryl dihydropyrazole-3-carboxamides with significant in vivo antiobesity activity related to CB1 receptor antagonism: synthesis, biological evaluation, and molecular modeling in the homology model” (J Med Chem, 2007).

Tested on: Rattus norvegicus
Assay: Inhibition of sucrose intake in Zucker fa/fa rat at 10 mg/kg, po after 4 hrs
Type: functional
Conditions: for inhibition in vivo at 10 mg/kg: Rattus norvegicus, Zucker, po, 4 h
Procedure, shortened: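 Female Zucker fa/fa rats (10-12 weeks, 300-350 g) trained six consecutive days on 5% sucrose with food and water withdrawn; day 7 randomized (n=6), dosed orally 10 mg/kg in 0.5% carboxymethylcellulose (2 mL/kg), exposed to sucrose 1 h later for 4 h. Consumption measured; % inhibition vs vehicle control; one-way ANOVA with Dunnett's test.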

SMILES: Cc1ccc(C2CC(C(=O)NN3CCOCC3)=NN2c2ccc(Cl)cc2Cl)s1 (stereo unspecified)
- inhibition in vivo at 10 mg/kg: 9.3%

SMILES: O=C(NN1CCOCC1)C1=NN(c2ccc(Cl)cc2Cl)C(c2cccs2)C1 (stereo unspecified)
- inhibition in vivo at 10 mg/kg: 3%

SMILES: O=C(NN1CCCCC1)C1=NN(c2ccc(Cl)cc2Cl)C(c2ccc(Cl)cc2)C1 (stereo unspecified)
- inhibition in vivo at 10 mg/kg: 23.6%

SMILES: CN1CCN(NC(=O)C2=NN(c3ccc(Cl)cc3Cl)C(c3ccc(Cl)cc3)C2)CC1 (stereo unspecified)
- inhibition in vivo at 10 mg/kg: 22.6%

SMILES: O=C(NN1CCOCC1)C1=NN(c2ccccc2)C(c2ccc(Cl)cc2)C1 (stereo unspecified)
- inhibition in vivo at 10 mg/kg: 0.5%

SMILES: O=C(NN1CCOCC1)C1=NN(c2ccccc2)C(c2ccccc2)C1 (stereo unspecified)
- inhibition in vivo at 10 mg/kg: 11.9%

SMILES: O=C(NN1CCOCC1)C1=NN(c2ccc(Cl)cc2Cl)C(c2ccccc2)C1 (stereo unspecified)
- inhibition in vivo at 10 mg/kg: 31.9%

SMILES: CCCCOc1ccc(C2CC(C(=O)NN3CCOCC3)=NN2c2ccc(Cl)cc2Cl)cc1 (stereo unspecified)
- inhibition in vivo at 10 mg/kg: 18.1%

SMILES: O=C(NN1CCOCC1)C1=NN(c2ccc(Cl)cc2Cl)C(c2ccc3c(c2)OCO3)C1 (stereo unspecified)
- inhibition in vivo at 10 mg/kg: 17%

SMILES: O=C(NN1CCOCC1)C1=NN(c2ccc(Cl)cc2Cl)C(c2ccco2)C1 (stereo unspecified)
- inhibition in vivo at 10 mg/kg: 15.1%

SMILES: O=C(NN1CCOCC1)C1=NN(c2ccc(Cl)cc2Cl)C(c2ccc(Br)cc2)C1 (stereo unspecified)
- inhibition in vivo at 10 mg/kg: 24.2%

SMILES: O=C(NN1CC2CCCC2C1)C1=NN(c2ccc(Cl)cc2Cl)C(c2ccc(Cl)cc2)C1 (stereo unspecified)
- inhibition in vivo at 10 mg/kg: 3.6%

SMILES: O=C(NN1CCCCCC1)C1=NN(c2ccc(Cl)cc2Cl)C(c2ccc(Cl)cc2)C1 (stereo unspecified)
- inhibition in vivo at 10 mg/kg: 8.4%

SMILES: O=C(NN1CCCC1)C1=NN(c2ccc(Cl)cc2Cl)C(c2ccc(Cl)cc2)C1 (stereo unspecified)
- inhibition in vivo at 10 mg/kg: 2.5%

SMILES: O=C(NN1CCOCC1)C1=NN(c2ccc(Cl)cc2Cl)C(c2ccc(Cl)cc2)C1.O=C(O)C(=O)O (stereo unspecified)
- Inhibition: 20.4%

SMILES: O=C(NN1CCOCC1)C1=NN(c2ccc(Cl)cc2Cl)C(c2ccc(Cl)s2)C1 (stereo unspecified)
- inhibition in vivo at 10 mg/kg: 16.7%
